# The list is not random: actives were taken first. Their share in the collection is about 1.8%.
# NPY Y1 blocker – NPY-Y1 receptor antagonists, primary screen, cell-based; 200,000 compounds, 1% hits; HEK293-CNG Y1 cells, membrane potential fluorescence; NPY at EC95, then isoproterenol; inhibition, % at 3.6 µM; AID 1040, 2008;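 active means inhibition above the campaign mean inhibition of all tested compounds plus 3 SD, cut at about 20% in these data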;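 further: 0% = DMSO wells given NPY plus isoproterenol and 100% = isoproterenol alone without NPY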
# Target sequence (P25929 whole entry, looked up): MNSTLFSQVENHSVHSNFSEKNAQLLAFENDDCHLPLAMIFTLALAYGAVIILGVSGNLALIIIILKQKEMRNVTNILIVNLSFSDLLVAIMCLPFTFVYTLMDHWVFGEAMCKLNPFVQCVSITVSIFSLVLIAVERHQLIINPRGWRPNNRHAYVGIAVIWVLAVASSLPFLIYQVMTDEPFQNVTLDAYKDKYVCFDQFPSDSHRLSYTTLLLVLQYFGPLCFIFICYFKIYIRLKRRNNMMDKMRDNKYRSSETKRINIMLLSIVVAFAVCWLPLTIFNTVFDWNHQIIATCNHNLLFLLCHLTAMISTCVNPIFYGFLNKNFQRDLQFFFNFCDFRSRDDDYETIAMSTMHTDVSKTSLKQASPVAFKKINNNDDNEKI
#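 Material: HEK293 Y1/CNG channel cell line; also added: NPY (25 nM), isoproterenol (1 µM), Ro 20-1724 (25 µM); doses: one concentration, 3.6 µM, in 0.4% DMSO; schedule: compound incubation 1 h at room temperature, readout 45 min post-stimulation; technique: membrane potential fluorescence; measure: fluorescence ratio normalized to % inhibition between controls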
# NPY Y2 blocker – NPY-Y2 receptor antagonists, primary screen, cell-based; Neuropeptide Y receptor type 2 (Homo sapiens), P49146; inhibition, % at 2.7 µM; 140,000 compounds, 0.99% hits; NPY-Y2 expressing cells, antagonist mode; AID 793, 2007; in the data active means inhibition above about 17%;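 further: 0% = vehicle with agonist challenge and 100% = reference antagonist with challenge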
# NPY-Y1 PAM-ag – NPY-Y1 receptor potentiators or agonists, primary screen, cell-based; Neuropeptide Y receptor type 1 (Homo sapiens), P25929; NPY-Y1 expressing cells, potentiator/agonist activation; activation, % at 3.6 µM; 220,000 compounds, 0.37% hits; in the data active means activation above about 33%, passing the limit was not always enough;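 further: cells stimulated with NPY at EC10 then isoproterenol at EC100; 0% = low agonist plus stimulus and 100% = saturating agonist plus stimulus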
# NPY-Y2 PAM-ag – NPY-Y2 potentiators or agonists, primary screen, cell-based. cells expressing NPY-Y2, potentiator/agonist read-out. activation, % at 3.6 µM. 220,000 compounds, 0.45% hits; in the data active means activation above about 27%;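 further: cells stimulated with NPY near EC25 plus isoproterenol at EC100; 0% = vehicle plus submaximal agonist and 100% = vehicle plus saturating agonist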
# NPY-Y2 confirm – NPY-Y2 potentiators or agonists, confirmation, cell-based; shares compounds with NPY-Y2 PAM-ag; activation, % at 3.6 µM; cell-based NPY-Y2 potentiator/agonist assay; AID 1539, 2009; 450 compounds, 20% hits; in the data active means activation above about 33%
# NPY-Y1 counter – NPY-Y1 potentiators or agonists, counter-screen for NPY-Y2 potentiator project, cell-based, fluorescence; activation, % at 3.6 µM; 450 compounds, 20% hits; shares compounds with NPY-Y2 PAM-ag; Y1 HEK293-CNG cells, membrane potential fluorescence; in the data active means activation above about 45%;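 further: cells stimulated with submaximal NPY then isoproterenol with phosphodiesterase inhibitor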
# NPY-Y1 ag 2 – NPY-Y1 direct agonists, selectivity assay for NPY-Y2 potentiator project, cell-based, fluorescence; shares compounds with NPY-Y2 PAM-ag; HEK293 Y1-CNGC, membrane potential fluorescence, agonism; activation, % at 3.6 µM; 450 compounds, 37% hits;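 active means activation above the mean of DMSO-only control wells plus 3 SD, cut at about 18% in these data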;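 further: cells stimulated with 1 µM isoproterenol plus the PDE inhibitor Ro 20-1724; 0% = isoproterenol with DMSO and no NPY and 100% = 40 nM NPY; Y1 agonists lower the membrane potential dye signal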
# CNGC inhibitor – CNGC cAMP sensor activity inhibitors, counter-screen for NPY-Y2 potentiator project, cell-based, HEK293-CNG parental, membrane potential fluorescence. AID 1703, 2009. shares compounds with NPY-Y2 PAM-ag. 450 compounds, 32% hits. inhibition, % at 3.6 µM. isoproterenol cAMP;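 active means inhibition above the control-well mean plus 3 SD of those wells, cut at about 22% in these data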;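 further: 0% = DMSO with isoproterenol and 100% = DMSO without isoproterenol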
# NPY-Y2 ag 2 – NPY-Y2 direct agonists, counter-screen for NPY-Y2 potentiator project, cell-based, fluorescence. shares compounds with NPY-Y2 PAM-ag. HEK293 Y2/CNGC cells, membrane potential fluorescence, agonist mode. activation, % at 3.6 µM. 450 compounds, 56% hits. AID 1710, 2009;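 active means activation above the mean of solvent-only control wells plus 3 SD, cut at about 10% in these data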;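 further: cells stimulated by isoproterenol with no NPY added so direct agonism is tested; 0% = DMSO with isoproterenol alone and 100% = NPY at EC100 plus isoproterenol; agonism lowers probe fluorescence through less cAMP and CNG channel opening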
# * marks the source's active call; other numbers are inactive results; · = no result shown.
SMILES,NPY Y1 blocker,NPY Y2 blocker,NPY-Y1 PAM-ag,NPY-Y2 PAM-ag,NPY-Y2 confirm,NPY-Y1 counter,NPY-Y1 ag 2,CNGC inhibitor,NPY-Y2 ag 2
COC(=O)C(Cc1ccccc1)P(=O)(c1ccccc1)c1ccccc1 (stereo not given),8,-1,-3,-12,·,·,·,·,·
O=[N+]([O-])c1cc(C(F)(F)F)ccc1NCCNC(=S)Nc1ccc(Cl)cc1,-10,-5,28,36*,36*,37,39*,23*,46*
Cn1c(Oc2ccccc2NCc2cc(Br)ccc2O)cc(=O)n(C)c1=O,-7,0,1,14,·,·,·,·,·
COc1cc(C(=O)NNC2=CC(=O)CC(C)(C)C2)cc(OC)c1OC,-1,2,32,44*,3,2,7,6,9
COc1cc(C=NCC2OCCc3ccccc32)cc(OC)c1 (stereo not given),-1,2,-25,-9,·,·,·,·,·
COc1ccc(N2CCN(CC(O)COc3ccccc3[N+](=O)[O-])CC2)cc1 (stereo not given),0,2,39,37*,32,31,49*,7,34*
CC(C)NCC(O)COC1CCC(C(C)(C)C)CC1 (stereo not given),6,·,-15,-3,·,·,·,·,·
COc1cccc(-c2nnc3sc(-c4ccccc4)nn23)c1,10,7,2,0,·,·,·,·,·
CCOc1ccc(CNCCNC(=O)c2nonc2N)cc1,2,·,-8,-2,·,·,·,·,·
c1ccc2c(c1)OCC(c1nnc3sc(-c4ccc5c(c4)OCO5)nn13)O2 (stereo not given),11,9,-19,-12,·,·,·,·,·
CCOCCCNC(=O)C(c1ccc(C)cc1)N(Cc1cccs1)C(=O)c1ccccc1O (stereo not given),2,·,-13,-7,·,·,·,·,·
C=CCOC(=O)C1=C(C)Nc2nc3ccccc3n2C1c1ccncc1 (stereo not given),6,4,-2,9,·,·,·,·,·
O=C(O)c1ccc(OCc2cn3ccccc3n2)cc1,·,·,9,101*,2,7,-1,3,13*
CC(C)C(O)(C#CCN1CCCC1)c1ccccc1 (stereo not given),4,0,5,102*,-6,-11,-6,-4,1
O=C(Nc1ccc(F)cc1)NC1CCCCC1,2,1,-11,99*,-5,-3,-6,-8,-11
CC(C)N(CCO)C(=O)CCc1nnc(Cc2cccc(C(F)(F)F)c2)o1,4,·,-4,-20,·,·,·,·,·
O=C1C(Nc2ccccc2)=C/C(=N/S(=O)(=O)c2cccs2)c2ccccc21,-4,-8,18,48*,68*,74*,60*,53*,67*
Cc1c(C(=O)O)[nH]c2ccc([N+](=O)[O-])cc12,-9,·,18,30*,28,36,39*,21,31*
Cc1ccc(NC2=Nc3ccccc3CS2)cc1,6,1,37,36*,1,-5,5,4,6
COC(=O)c1ccc(NC(=O)CN(c2ccc(C)cc2)S(=O)(=O)c2c(C)nn(C)c2C)cc1,-9,-6,41,40*,24,36,48*,35*,36*
COc1ccc2c(c1)CCCC21NC(=O)NC1=O (stereo not given),2,0,2,9,·,·,·,·,·
N#Cc1c(-c2ccc(F)cc2)cc(-c2ccccc2)nc1SCC(=O)NCC(=O)O,·,·,15,71*,-7,-2,-5,-11,2
COc1ccc(Nc2ccc(C(N)=O)cc2[N+](=O)[O-])cc1,5,·,9,6,·,·,·,·,·
Cc1ccc(S(=O)(=O)N(C)CC(=O)OCC(=O)N2CCCC2=O)cc1,4,·,4,50*,-4,1,-8,-3,-2
O=C(CCC1CCCN(C(=O)c2ccsc2)C1)N1CCN(c2ccccn2)CC1 (stereo not given),·,·,11,-8,·,·,·,·,·
SMILES,NPY Y1 blocker,NPY Y2 blocker,NPY-Y1 PAM-ag,NPY-Y2 PAM-ag,NPY-Y2 confirm,NPY-Y1 counter,NPY-Y1 ag 2,CNGC inhibitor,NPY-Y2 ag 2
CC(C)N1CCC(NC(=O)Nc2ccc3c(c2)OCO3)CC1,2,·,4,1,·,·,·,·,·
CCOC(=O)C(CCCCCCC(NC(C)=O)(C(=O)OCC)C(=O)OCC)(NC(C)=O)C(=O)OCC,·,·,3,-12,·,·,·,·,·
CN(C)CCN(C(=O)/C=C/c1cccs1)c1nc2c(F)cc(F)cc2s1,3,2,29,46*,94*,117*,104*,91*,105*
COc1ccc(CC(=O)NC(C)c2nnc(SCC(=O)Nc3ccccc3)n2C)cc1 (stereo not given),-4,·,3,-6,·,·,·,·,·
O=C(Nc1cccc([N+](=O)[O-])c1)c1cc2ccccc2cc1O,·,·,28,57*,6,-20,-12,1,11*
CCn1c(=NC(=O)CSC(C)=O)sc2cc(OC)ccc21,-9,-8,46,34*,23,28,43*,29*,41*
CCn1cc(C(=O)O)c(=O)c2cnc(N3CCN(C(=S)Nc4ccccc4Cl)CC3)nc21,·,·,19,-4,·,·,·,·,·
Nc1cccc(/C=C/c2ccncc2)c1,·,·,-8,-3,·,·,·,·,·
Cc1cc(N/C(=N/S(=O)(=O)c2ccc(F)cc2)c2ccccc2)n(-c2ccccc2)n1,0,·,-9,28*,-3,-17,-27,-23,-15
CCN(CC)S(=O)(=O)c1ccc(/C=C/C(=O)OCC(=O)N(C(C)C)C(C)C)cc1,-1,·,-2,47*,-1,9,-8,7,6
CCC(=O)Nc1ccc(-c2cc3ccccc3oc2=O)cc1,-1,·,23,-18,·,·,·,·,·
O=[N+]([O-])c1ccc(Nc2c3ccccc3nc3ccccc23)cc1,-5,·,25,31*,47*,54*,36*,41*,45*
Cc1ccc(NC(=O)c2cc(S(=O)(=O)Nc3ccc(C)cc3)cs2)cc1,-13,-4,50,43*,37*,47*,35*,42*,21*
